Tests used:
[1] = test system: Canis familiaris; test: Mean arterial blood pressure (MABP) in an acutely instrumented anesthetized dog model at 0.1 mg/kg intravenous dose; type: functional, Canis lupus familiaris
Outline: (§1)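 Adult mongrel dogs of either sex, anesthetized with pentobarbital 35 mg/kg IV and maintained by infusion at 5 mg/kg per h. Control data collected for 30 min. Drug given IV in saline (or dilute HCl/NaOH diluted with saline), 0.1 mL/kg over 1 min. Ascending doses, usually half-log apart, 10-30 min between doses, one compound per dog. Recorded LV dP/dtmax, heart rate and aortic pressure as % change from control.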

[2] = test system: Canis familiaris; test: Myocardial contractility in an acutely instrumented anesthetized dog model at 0.03 mg/kg intravenous dose; type: functional, Canis lupus familiaris, Myocardium; outline: as §1
[3] = test system: Canis familiaris; test: Change from control in mean arterial blood pressure (MABP) in an acutely instrumented anesthetized dog model at […] intravenous dose
[4] = test system: Canis familiaris; test: Mean arterial blood pressure (MABP) in an acutely instrumented anesthetized dog model at 0.01 mg/kg intravenous dose; type: functional, Canis lupus familiaris; outline: as §1
[5] = test system: Canis familiaris; test: Myocardial contractility in an acutely instrumented anesthetized dog model at 0.01 mg/kg intravenous dose; type: functional, Canis lupus familiaris, Myocardium; settings: dose 0.1 mg/kg, in the assay text read “0.1 mg/kg” for “0.01 mg/kg”; outline: as §1
[6] = test system: Canis familiaris; test: Myocardial contractility in an acutely instrumented anesthetized dog model at […] intravenous dose; type: functional, Canis lupus familiaris, Myocardium
[7] = test system: Canis familiaris; test: Myocardial contractility in an acutely instrumented anesthetized dog model at 1 mg/kg intravenous dose; type: functional, Canis lupus familiaris, Myocardium; outline: as §1
[8] = test system: Canis familiaris; test: Heart rate (HR) in an acutely instrumented anesthetized dog model at 0.03 mg/kg intravenous dose; type: functional, Canis lupus familiaris; outline: as §1
[9] = test system: Canis familiaris; test: Myocardial contractility in an acutely instrumented anesthetized dog model at 0.001 mg/kg intravenous dose; type: functional, Canis lupus familiaris, Myocardium; settings: dose 0.01 mg/kg, in the assay text read “0.01 mg/kg” for “0.001 mg/kg”; outline: as §1
[10] = test system: Canis familiaris; test: Mean arterial blood pressure (MABP) in an acutely instrumented anesthetized dog model at 1 mg/kg intravenous dose; type: functional, Canis lupus familiaris; outline: as §1
[11] = test system: Canis familiaris; test: Heart rate (HR) in an acutely instrumented anesthetized dog model at 0.1 mg/kg intravenous dose; type: functional, Canis lupus familiaris; outline: as §1
[12] = test system: Canis familiaris; test: Heart rate (HR) in an acutely instrumented anesthetized dog model at […] intravenous dose; type: functional, Canis lupus familiaris
[13] = test system: Canis familiaris; test: Heart rate (HR) in an acutely instrumented anesthetized dog model at 0.01 mg/kg intravenous dose; type: functional, Canis lupus familiaris; outline: as §1
[14] = test system: Canis familiaris; test: Mean arterial blood pressure (MABP) in an acutely instrumented anesthetized dog model at 0.03 mg/kg intravenous dose; type: functional, Canis lupus familiaris; outline: as §1
[15] = test system: Canis familiaris; test: Heart rate (HR) in an acutely instrumented anesthetized dog model at 1 mg/kg intravenous dose; type: functional, Canis lupus familiaris; outline: as §1

Structure (SMILES) | MABP change from control [1] | Change from Control (LV dp/dt) [2] | MABP change from control [3] | MABP change from control [4] | Change from Control (LV dp/dt) [5] | Change from Control (LV dp/dt) [6] | Change from Control (LV dp/dt) [7] | HR change from control [8] | Change from Control (LV dp/dt) [9] | MABP change from control [10] | HR change from control [11] | HR change from control [12] | HR change from control [13] | MABP % change from control [14] | HR change from control [15]
Cc1nc(O)c(C#N)c(C)c1-c1ccc(-n2ccnc2)cc1 | -17.5% | 86% | -35% | 0% | 137% | 160% | 135% | 2% | 21% | -49% | 15% | 16% | 1% | -6 | 26%
Cc1c(-c2ccc(-n3ccnc3)cc2)cnc(O)c1C#N | 5.5% | 12% | 9.7% | 1.5% | 21% | 54% | 125.5% | 2% | 2.5% | -2.5% | 4.5% | 7.5% | -0.5% | 4.7 | 19.5%
Cc1nc(O)c(N)cc1-c1ccc(-n2ccnc2)cc1 | -5% | 80.5% | -17.5% | 0.5% | 134.5% | 125.5% | 105.5% | 12% | 24.5% | -27.5% | 18% | 21.5% | -1.5% | 1 | 22%
Cc1nc(O)ccc1-c1ccc(-n2ccnc2)cc1 | -9.5% | 85% | -20% | -2.5% | 109% | 121% | 122% | 9% | 36% | -19.5% | 17% | 26% | 3% | -2 | 29%

Source: ChEMBL document CHEMBL1123756, “Cardiotonic agents. 5. 1,2-Dihydro-5-[4-(1H-imidazol-1-yl)phenyl]-6-methyl-2-oxo-3- pyridinecarbonitriles and related compounds. Synthesis and inotropic activity” (J Med Chem, 1987)
